Records with an inconclusive call do not appear.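 Rule for the calls, unless noted: active = viability at or below 27.92% in each of two runs, the all-compound median minus 4 SD; inconclusive = no clear call, values can overlap the other calls; inactive = the rest.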
Experiments:
[1] = OD615 S. cerevisiae growth inhibition, permissive medium, pilot counter-assay, permissive growth control for S. cerevisiae lifespan shortening project (AID 705;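 active = growth inhibition above 25% in both replicates, a cutoff set 3 SD above the mean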); conditions: OD615, 24 h, at 10 µM, hits give high values
Outline: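 assay system = Saccharomyces cerevisiae strain carrying genetically modified DeaD replicative-lifespan system | medium = SC raffinose/galactose permissive medium | dosing = 10 µM single dose, 0.25% DMSO | schedule = 24 h compound exposure at 30 °C after 4 h pre-growth | measured by = OD at 615 nm | read-out basis = growth inhibition from lowered OD615 after 24 h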

[2] = Restrictive medium S. cerevisiae growth inhibition, OD615, pilot screen of yeast lifespan reduction project, restrictive growth control (AID 706;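 active = growth inhibition above a set limit, 3 SD over mean compound inhibition, in both replicates, cut at about 43% in these data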;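 note: modified DeaD lifespan yeast strain shifted to restrictive glucose medium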); conditions: OD615, 48 h, at 10 µM, hits give high values
Outline: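 Buffer or medium: CSMM-D glucose medium. Material: genetically modified Saccharomyces cerevisiae, DeaD replicative lifespan assay strain. Times: 48 h compound exposure at 30 °C. Measured by: optical density at 615 nm.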

[3] = viability gain of MRP-1-high H69AR cells under doxorubicin, pilot screen, MRP-1 activator project, CellTiter-Glo, duplicate (AID 807;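 active = viability increase at or above a cutoff of the median across tested compounds plus 3 SD, cut at about 8.5% in these data, passing the limit was not always enough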;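 note: compound pretreatment 18-22 h then 72 h combined with doxorubicin; 0% = doxorubicin alone and 100% = vehicle without doxorubicin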); conditions: H69AR viability with doxorubicin, CellTiter-Glo luminescence; at 10 µM; hits give high values
[4] = growth suppression of beta-catenin knockout HCT116, pilot screen, human colon tumor cells (AID 823;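 active = cell viability at or below a set limit in both duplicate runs, the limit being the all-compound median minus 4 SD, cut at about 23% in these data, passing the limit was not always enough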;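 note: 0% = wells killed by 20 µM Hyamine and 100% = untreated DMSO cell wells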); conditions: CellTiter-Glo, 60 h, at 10 µM, hits give low values
[5] = growth suppression of PTEN-deleted HCT116, pilot screen, cell-based, HCT116 clonal line, CellTiter-Glo (AID 824); conditions: 60 h, at 10 µM, hits give low values;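 note: 0% = 20 µM Hyamine control and 100% = vehicle cell control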
[6] = inhibitors of the yeast RAM network, pilot screen, dse1pr::URA3 reporter, 5-FOA selection (AID 869;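 active = inhibition over a set limit, the all-compound mean plus 3 SD, in both replicate runs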;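 note: 0% = DMSO wells with no growth and 100% = 10 µM 1-NA-PP1 with full growth; RAM network block rescues cells from 5-FOA so hits raise OD615 growth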); conditions: S. cerevisiae dse1pr::URA3 5-FOA growth, OD615, 2 d; at 10 µM; hits give high values; strain carries analog-sensitive mutant Cbk1 kinase
[7] = RAM signaling pathway blockade in yeast – S. cerevisiae, Pdr1DBD-CYC8 efflux-inhibited sensitized strain, primary screen (AID 1298;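 active = RAM network inhibition above 8.4% in each of two replicates, 3 SD over the compound average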;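 note: 0% = DMSO untreated cells without growth and 100% = 10 µM 1-NA-PP1 full growth; higher means more yeast growth rescued from 5-FOA killing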); conditions: S. cerevisiae cbk1-as DSE1-URA3 strain, 5-FOA growth OD615, 2 d; at 50 µM; hits give high values

COc1ccc(C2N(c3cc(Cl)ccc3OC)C(=O)C3CCCN32)cc1 (stereo not drawn)
inactive: growth inhibition [1] 2.4% | growth inhibition [2] -1.37% | viability increase [3] -1.89% | viability [4] 106% | viability [5] 96.9% | inhibition [6] 1.01% | RAM network inhibition [7] -0.42%

COc1ccc(C2N(c3ccc(OC)cc3)C(=O)C3CCCN32)cc1 (stereo not drawn)
inactive: growth inhibition [1] -3.41% | growth inhibition [2] 2.04% | viability increase [3] -1.64% | viability [4] 106% | viability [5] 102% | inhibition [6] 0.67% | RAM network inhibition [7] -0.16%

O=c1cc(N2CCN(c3ccccc3)CC2)[nH]c(=O)n1Cc1ccc(F)cc1
inactive: growth inhibition [1] 6.47% | growth inhibition [2] -4.22% | viability increase [3] 0.72% | viability [4] 89.6% | viability [5] 80.9% | inhibition [6] 2.68% | RAM network inhibition [7] 3.61%

CCOC(=O)c1ccc(N2C(=O)C3CC=C(C)CC3C2=O)cc1 (stereo not drawn)
inactive: growth inhibition [1] -9.14% | growth inhibition [2] -14.8% | viability increase [3] -0.33% | viability [4] 97.1% | viability [5] 91.8% | inhibition [6] 1.07% | RAM network inhibition [7] 1.75%

Cc1cc(N2CCOCC2)c2c(N)c(Br)cc(C)c2n1
inactive: growth inhibition [1] -14% | growth inhibition [2] -15.8% | viability increase [3] -5.84% | viability [4] 80.1% | viability [5] 76.4% | inhibition [6] 1.16% | RAM network inhibition [7] 3.17%

Cc1ccc(OCCN2CCCCCC2)c(C)c1
inactive: growth inhibition [1] -6.26% | growth inhibition [2] 2.46% | viability increase [3] -3.81% | viability [4] 71.1% | viability [5] 70.4% | inhibition [6] 1.21% | RAM network inhibition [7] 2.8%

O=c1nc2s/c(=C\c3ccco3)c(=O)n2nc1Cc1ccccc1
inactive: growth inhibition [1] -15.4% | growth inhibition [2] -3.2% | viability increase [3] -2.41% | viability [4] 97.7% | viability [5] 94.8% | inhibition [6] 2.04% | RAM network inhibition [7] 4.31%

CCOc1ccc(N(CC(=O)NCCCOC)S(C)(=O)=O)cc1
inactive: growth inhibition [1] 4.66% | growth inhibition [2] 3.23% | viability increase [3] -2.35% | viability [4] 98.9% | viability [5] 101% | inhibition [6] 0.95% | RAM network inhibition [7] 2.73%

COC(=O)c1ccc(-c2nc(-c3ccc(Br)o3)no2)cc1
inactive: growth inhibition [1] -14% | growth inhibition [2] -20.4% | viability increase [3] 3.93% | viability [4] 103% | viability [5] 87.4% | inhibition [6] 2.63% | RAM network inhibition [7] 1.84%

COc1cc(NC(=O)C2CCCN2S(=O)(=O)c2ccc3c(c2)CCC(=O)N3)cc(OC)c1 (stereo not drawn)
inactive: growth inhibition [1] -15.3% | growth inhibition [2] -5.1% | viability increase [3] -1.09% | viability [4] 97.7% | viability [5] 105% | inhibition [6] 1.09% | RAM network inhibition [7] 1.33%

CCN(CC)S(=O)(=O)c1ccc(Cl)c(C(=O)Nc2nnc(C)s2)c1
inactive: growth inhibition [1] -6.93% | growth inhibition [2] 1.45% | viability increase [3] 0.43% | viability [4] 93.1% | viability [5] 95.7% | inhibition [6] -0.08% | RAM network inhibition [7] 4.33%

COc1cc(OC)c(NC2c3ccccc3C(=O)N2c2cc(C)ccn2)cc1Cl (stereo not drawn)
inactive: growth inhibition [1] -11.7% | growth inhibition [2] -3.74% | viability increase [3] 0.48% | viability [4] 92.9% | viability [5] 84.2% | inhibition [6] 0% | RAM network inhibition [7] 6.68%

O=C(C1CC1)N1CCc2cc(Br)cc(S(=O)(=O)N3CCN(c4ccccn4)CC3)c21
inactive: growth inhibition [1] -13.2% | growth inhibition [2] -14.6% | viability increase [3] -2.17% | viability [4] 91% | viability [5] 91.5% | inhibition [6] 1.29% | RAM network inhibition [7] 5.52%

O=C(O)CCC(=O)Nc1ccc(-c2nnc(-c3ccco3)o2)cc1
inactive: growth inhibition [1] -12.8% | growth inhibition [2] -4.63% | viability increase [3] -0.63% | viability [4] 102% | viability [5] 99.8% | inhibition [6] 1.61% | RAM network inhibition [7] 2.14%

N#CCC(=O)Nc1ccccc1C(=O)O
inactive: growth inhibition [1] -4.9% | growth inhibition [2] 0.025% | viability increase [3] -2.8% | viability [4] 94.8% | viability [5] 97% | inhibition [6] 0.695% | RAM network inhibition [7] -0.92%

O=C(Nc1c(F)cc(F)cc1Br)c1cc(-c2ccc(O)cc2)on1
inactive: growth inhibition [1] -17.7% | growth inhibition [2] 5.22% | viability increase [3] -4.92% | viability [4] 92% | viability [5] 85.4% | inhibition [6] 0.53% | RAM network inhibition [7] -0.21%

Cc1cc(OC2CCCCC2)nc(-c2ccccc2O)n1
inactive: growth inhibition [1] -21.5% | growth inhibition [2] -17.2% | viability increase [3] -0.33% | viability [4] 87% | viability [5] 81.5% | inhibition [6] 1.9% | RAM network inhibition [7] 12.3%

Cc1ccc(S(=O)(=O)N2CCCC2C(=O)Nc2nccs2)cc1 (stereo not drawn)
inactive: growth inhibition [1] -15.2% | growth inhibition [2] -6.25% | viability increase [3] -1.37% | viability [4] 97% | viability [5] 98.6% | inhibition [6] -0.275% | RAM network inhibition [7] 4.76%

COc1cccc(NC(=O)Cn2cnc3sc(C)c(S(=O)(=O)N4CCN(C)CC4)c3c2=O)c1
inactive: growth inhibition [1] -17.7% | growth inhibition [2] -24.1% | viability increase [3] -1.93% | viability [4] 89% | viability [5] 83.2% | inhibition [6] 1.76% | RAM network inhibition [7] 1.09%

CCN(c1cccc(C)c1)S(=O)(=O)c1cccc2nsnc12
inactive: growth inhibition [1] -12.6% | growth inhibition [2] -20.3% | viability increase [3] -3.59% | viability [4] 77.1% | viability [5] 88.8% | inhibition [6] 1.4% | RAM network inhibition [7] 4.75%

COc1ccc(-c2[nH]c(-c3ccc(F)cc3)nc2SCC(=O)NCc2ccco2)cc1OC
inactive: growth inhibition [1] -4.83% | growth inhibition [2] 12.4% | viability increase [3] -2.49% | viability [4] 96.9% | viability [5] 92.9% | inhibition [6] 0.93% | RAM network inhibition [7] 4.24%

COc1ccc(S(=O)(=O)N2CCC(C(N)=O)CC2)cc1
inactive: growth inhibition [1] 6.47% | growth inhibition [2] -3.14% | viability increase [3] 0.89% | viability [4] 106% | viability [5] 102% | inhibition [6] 3.44% | RAM network inhibition [7] 4.25%

O=C(Cn1nc(Cc2cccnc2)c2ccccc2c1=O)NCCCN1CCCC1=O
inactive: growth inhibition [1] 3.02% | growth inhibition [2] -5.47% | viability increase [3] -0.8% | viability [4] 103% | viability [5] 97.3% | inhibition [6] 0.75% | RAM network inhibition [7] 0.25%

O=C(Nc1ccc(Cl)c(Cl)c1)c1ccncc1
inactive: growth inhibition [1] -19.8% | growth inhibition [2] -34.8% | viability increase [3] -1.27% | viability [4] 101% | viability [5] 90.6% | inhibition [6] 0.83% | RAM network inhibition [7] 2.47%

Source: PubChem BioAssay
